Measured values published in ChEMBL document CHEMBL5696442, “Discovery of type II inhibitors of TGFβ-activated kinase 1 (TAK1) and mitogen-activated protein kinase kinase kinase kinase 2 (MAP4K2)” (J Med Chem, 2015).

Experiments:
Format in all cases: cell-based
[1] = biological target: DNA-PK/Ku70/Ku85 (Homo sapiens) (UniProt P78527+P12956+P13010); test: Inhibition of DNAPK ATP labeling site harbouring EHPFLVKGGEDLR in human A-375 cells at 5 uM by KiNativ Profiling analysis relative to control
Procedure, shortened: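 Live A375 melanoma cells were treated with compound at 0.5 or 5 μM, then lysed. Lysates were labeled with a lysine-reactive ATP or ADP-biotin probe. The read-out was protection of each kinase probe-labeling site from labeling, relative to control.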

[2] = biological target: T1, Kinase suppressor of Ras 2 (Homo sapiens) (UniProt Q6VAB6); test: Inhibition of KSR2 ACT labeling site in human A-375 cells at 5 uM by KiNativ Profiling analysis relative to control
T1 sequence (whole entry): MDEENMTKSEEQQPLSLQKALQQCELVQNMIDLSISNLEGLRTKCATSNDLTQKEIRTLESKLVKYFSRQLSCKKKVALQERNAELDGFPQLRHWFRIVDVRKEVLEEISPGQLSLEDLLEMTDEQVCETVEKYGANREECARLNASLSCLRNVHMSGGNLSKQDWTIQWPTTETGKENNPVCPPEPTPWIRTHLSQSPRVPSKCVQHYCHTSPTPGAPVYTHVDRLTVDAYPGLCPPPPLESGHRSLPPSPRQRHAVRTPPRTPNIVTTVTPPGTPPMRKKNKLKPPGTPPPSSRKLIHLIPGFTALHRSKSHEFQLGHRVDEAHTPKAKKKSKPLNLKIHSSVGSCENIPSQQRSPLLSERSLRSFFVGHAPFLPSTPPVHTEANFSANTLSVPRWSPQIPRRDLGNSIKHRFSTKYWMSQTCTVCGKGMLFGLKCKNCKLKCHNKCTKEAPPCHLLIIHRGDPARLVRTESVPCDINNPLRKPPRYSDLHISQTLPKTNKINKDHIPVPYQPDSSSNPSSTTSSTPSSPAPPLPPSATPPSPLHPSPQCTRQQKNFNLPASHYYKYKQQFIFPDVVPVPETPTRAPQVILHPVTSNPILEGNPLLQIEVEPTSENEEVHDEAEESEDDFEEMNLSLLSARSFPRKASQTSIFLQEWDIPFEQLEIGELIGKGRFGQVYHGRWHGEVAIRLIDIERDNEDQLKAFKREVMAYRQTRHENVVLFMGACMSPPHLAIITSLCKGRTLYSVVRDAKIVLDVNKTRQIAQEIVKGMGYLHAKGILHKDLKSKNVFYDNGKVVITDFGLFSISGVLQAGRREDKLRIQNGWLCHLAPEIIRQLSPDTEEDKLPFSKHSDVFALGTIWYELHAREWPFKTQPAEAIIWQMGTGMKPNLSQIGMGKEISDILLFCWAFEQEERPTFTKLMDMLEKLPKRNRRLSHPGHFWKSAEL

[3] = biological target: T2, Serine/threonine-protein kinase Nek9 (Homo sapiens) (UniProt Q8TD19); test: Inhibition of NEK9 Lys1 labeling site harbouring TEDDSLVVWKEVDLTR in human A-375 cells at 5 uM by KiNativ Profiling analysis relative to control
T2 sequence (whole entry): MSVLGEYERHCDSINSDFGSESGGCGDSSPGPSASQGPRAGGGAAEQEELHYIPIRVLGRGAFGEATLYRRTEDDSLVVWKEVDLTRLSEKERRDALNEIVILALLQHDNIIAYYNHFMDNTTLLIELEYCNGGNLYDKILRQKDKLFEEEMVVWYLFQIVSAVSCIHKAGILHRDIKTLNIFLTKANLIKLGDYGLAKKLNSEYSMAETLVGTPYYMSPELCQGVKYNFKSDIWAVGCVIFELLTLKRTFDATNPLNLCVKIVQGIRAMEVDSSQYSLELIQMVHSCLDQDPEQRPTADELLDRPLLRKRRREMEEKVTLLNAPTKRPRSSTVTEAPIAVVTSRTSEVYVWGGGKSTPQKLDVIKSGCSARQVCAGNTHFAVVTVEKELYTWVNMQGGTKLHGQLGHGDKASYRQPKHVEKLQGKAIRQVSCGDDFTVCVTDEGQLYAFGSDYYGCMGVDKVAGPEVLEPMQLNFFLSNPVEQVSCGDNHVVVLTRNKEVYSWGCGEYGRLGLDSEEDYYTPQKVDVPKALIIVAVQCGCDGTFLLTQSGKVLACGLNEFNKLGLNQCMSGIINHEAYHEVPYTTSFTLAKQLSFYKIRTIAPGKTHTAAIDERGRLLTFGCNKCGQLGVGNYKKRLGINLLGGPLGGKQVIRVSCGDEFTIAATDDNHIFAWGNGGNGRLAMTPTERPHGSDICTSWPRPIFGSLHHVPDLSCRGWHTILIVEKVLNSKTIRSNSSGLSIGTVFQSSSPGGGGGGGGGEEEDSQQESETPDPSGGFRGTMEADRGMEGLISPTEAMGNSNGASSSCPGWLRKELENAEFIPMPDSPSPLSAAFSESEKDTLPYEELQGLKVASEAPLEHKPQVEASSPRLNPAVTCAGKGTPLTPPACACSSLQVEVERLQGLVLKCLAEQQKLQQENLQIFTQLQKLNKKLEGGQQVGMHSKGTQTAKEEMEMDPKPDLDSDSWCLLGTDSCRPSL

[4] = biological target: T3, NUAK family SNF1-like kinase 2 (Homo sapiens) (UniProt Q9H093); test: Inhibition of NuaK2 Lys1 labeling site in human A-375 cells at 0.5 uM by KiNativ Profiling analysis relative to control
T3 sequence (whole entry): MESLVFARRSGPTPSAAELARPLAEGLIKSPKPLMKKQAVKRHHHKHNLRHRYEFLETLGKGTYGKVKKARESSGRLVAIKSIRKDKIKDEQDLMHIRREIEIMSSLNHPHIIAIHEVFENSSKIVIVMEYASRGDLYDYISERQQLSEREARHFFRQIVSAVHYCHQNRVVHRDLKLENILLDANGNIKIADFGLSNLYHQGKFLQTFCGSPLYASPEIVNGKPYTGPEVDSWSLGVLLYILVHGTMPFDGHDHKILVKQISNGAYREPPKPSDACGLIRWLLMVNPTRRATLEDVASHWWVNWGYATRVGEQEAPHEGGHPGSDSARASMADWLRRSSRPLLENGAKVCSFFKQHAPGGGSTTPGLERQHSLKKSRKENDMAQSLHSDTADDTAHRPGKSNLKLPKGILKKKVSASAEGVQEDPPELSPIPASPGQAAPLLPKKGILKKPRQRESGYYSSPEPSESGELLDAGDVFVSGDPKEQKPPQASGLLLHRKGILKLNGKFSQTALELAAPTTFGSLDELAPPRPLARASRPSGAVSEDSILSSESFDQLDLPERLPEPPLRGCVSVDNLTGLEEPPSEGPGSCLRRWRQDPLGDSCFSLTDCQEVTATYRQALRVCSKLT

[5] = biological target: Serine/threonine-protein kinase ATR (Homo sapiens) (UniProt Q13535); test: Inhibition of ATR ATP labeling site in human A-375 cells at 0.05 uM by KiNativ Profiling analysis relative to control
Chain of Serine/threonine-protein kinase ATR (Homo sapiens) (Q13535 whole entry, looked up): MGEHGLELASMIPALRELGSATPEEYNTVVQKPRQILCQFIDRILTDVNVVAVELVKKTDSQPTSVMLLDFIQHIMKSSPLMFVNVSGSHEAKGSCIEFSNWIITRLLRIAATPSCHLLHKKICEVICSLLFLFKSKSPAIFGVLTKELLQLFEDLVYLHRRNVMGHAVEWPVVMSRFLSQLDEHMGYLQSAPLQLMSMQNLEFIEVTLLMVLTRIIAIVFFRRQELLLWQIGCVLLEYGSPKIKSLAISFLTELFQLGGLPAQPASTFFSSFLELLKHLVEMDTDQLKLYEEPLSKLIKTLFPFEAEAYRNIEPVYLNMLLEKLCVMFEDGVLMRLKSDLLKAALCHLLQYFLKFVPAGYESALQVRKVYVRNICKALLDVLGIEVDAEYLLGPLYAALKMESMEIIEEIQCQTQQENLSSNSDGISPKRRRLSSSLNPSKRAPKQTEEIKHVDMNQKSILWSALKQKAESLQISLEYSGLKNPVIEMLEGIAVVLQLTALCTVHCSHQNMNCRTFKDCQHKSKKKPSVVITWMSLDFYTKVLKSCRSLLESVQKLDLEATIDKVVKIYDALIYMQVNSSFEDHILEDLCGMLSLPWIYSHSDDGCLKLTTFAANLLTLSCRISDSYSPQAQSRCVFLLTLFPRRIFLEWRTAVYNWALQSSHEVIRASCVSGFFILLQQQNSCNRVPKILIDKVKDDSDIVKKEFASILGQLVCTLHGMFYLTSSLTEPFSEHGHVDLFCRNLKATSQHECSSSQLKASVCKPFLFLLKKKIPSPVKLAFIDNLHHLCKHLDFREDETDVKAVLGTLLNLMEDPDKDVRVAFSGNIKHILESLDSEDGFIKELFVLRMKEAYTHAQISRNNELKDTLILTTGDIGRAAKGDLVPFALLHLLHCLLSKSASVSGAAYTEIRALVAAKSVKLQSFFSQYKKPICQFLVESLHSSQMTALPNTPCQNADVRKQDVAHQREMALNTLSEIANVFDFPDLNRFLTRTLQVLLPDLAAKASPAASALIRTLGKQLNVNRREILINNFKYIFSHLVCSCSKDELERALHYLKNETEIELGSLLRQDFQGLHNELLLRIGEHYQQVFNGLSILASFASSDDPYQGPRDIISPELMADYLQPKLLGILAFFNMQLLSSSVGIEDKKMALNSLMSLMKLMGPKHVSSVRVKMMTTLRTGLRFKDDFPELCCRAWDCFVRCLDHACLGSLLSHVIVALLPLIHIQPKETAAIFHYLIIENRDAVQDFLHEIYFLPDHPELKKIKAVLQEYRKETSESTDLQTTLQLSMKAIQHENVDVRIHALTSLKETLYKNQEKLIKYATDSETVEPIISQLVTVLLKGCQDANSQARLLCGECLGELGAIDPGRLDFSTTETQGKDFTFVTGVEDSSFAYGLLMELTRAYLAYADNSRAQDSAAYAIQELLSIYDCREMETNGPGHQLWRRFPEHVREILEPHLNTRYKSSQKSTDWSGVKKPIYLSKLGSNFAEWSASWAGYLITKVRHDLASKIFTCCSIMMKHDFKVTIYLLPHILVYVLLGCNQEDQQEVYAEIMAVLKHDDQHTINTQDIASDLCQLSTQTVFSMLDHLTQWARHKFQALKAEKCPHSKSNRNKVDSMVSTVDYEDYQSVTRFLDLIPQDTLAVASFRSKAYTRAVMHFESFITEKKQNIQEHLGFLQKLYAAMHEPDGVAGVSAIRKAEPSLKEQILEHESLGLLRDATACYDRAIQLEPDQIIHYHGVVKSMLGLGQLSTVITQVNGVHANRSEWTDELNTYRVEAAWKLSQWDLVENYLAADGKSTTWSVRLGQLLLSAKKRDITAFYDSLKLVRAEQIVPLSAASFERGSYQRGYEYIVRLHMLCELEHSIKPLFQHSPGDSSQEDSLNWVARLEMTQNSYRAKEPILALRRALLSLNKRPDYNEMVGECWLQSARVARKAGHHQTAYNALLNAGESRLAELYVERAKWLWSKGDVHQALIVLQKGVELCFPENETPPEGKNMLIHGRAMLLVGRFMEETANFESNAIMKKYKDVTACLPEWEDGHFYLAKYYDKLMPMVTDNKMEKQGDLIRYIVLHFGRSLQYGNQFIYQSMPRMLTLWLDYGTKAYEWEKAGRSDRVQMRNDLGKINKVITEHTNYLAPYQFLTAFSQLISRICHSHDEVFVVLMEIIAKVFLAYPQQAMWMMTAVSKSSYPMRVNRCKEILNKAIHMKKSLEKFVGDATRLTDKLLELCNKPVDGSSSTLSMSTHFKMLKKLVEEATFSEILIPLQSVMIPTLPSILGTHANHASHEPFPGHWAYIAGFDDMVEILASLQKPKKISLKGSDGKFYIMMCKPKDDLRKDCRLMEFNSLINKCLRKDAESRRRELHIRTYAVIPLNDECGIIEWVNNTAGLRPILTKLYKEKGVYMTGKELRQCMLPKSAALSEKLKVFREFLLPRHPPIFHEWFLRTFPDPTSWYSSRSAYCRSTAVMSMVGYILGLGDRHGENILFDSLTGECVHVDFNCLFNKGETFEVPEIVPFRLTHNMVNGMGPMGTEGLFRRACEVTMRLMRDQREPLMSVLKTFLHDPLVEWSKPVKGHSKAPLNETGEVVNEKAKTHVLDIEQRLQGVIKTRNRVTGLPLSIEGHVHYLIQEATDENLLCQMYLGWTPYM

CCN1CCN(Cc2ccc(NC(=O)c3ccc(C)c(Oc4ccnc5[nH]ccc45)c3)cc2C(F)(F)F)CC1
inhibition [1]: 12.4%
inhibition [2]: 32.1%
inhibition [3]: -1.2%
inhibition [4]: 9.4%
inhibition [5]: 7.9%

CCN1CCN(Cc2ccc(NC(=O)c3ccc(C)c(/C=C/c4cnc5[nH]ccc5c4OC)c3)cc2C(F)(F)F)CC1
inhibition [1]: 15.4%
inhibition [2]: 12.2%
inhibition [3]: 0.1%
inhibition [4]: 6.4%
inhibition [5]: -7.3%
